Assay results taken from ChEMBL document CHEMBL2010663, “Iodine-catalyzed condensation of isatin with indoles: a facile synthesis of di(indolyl)indolin-2-ones and evaluation of their cytotoxicity” (Bioorg Med Chem Lett, 2012).

What was measured:
[1] = system: SK-N-SH; test: Cytotoxicity against human SK-N-SH cells after 48 hrs by MTT assay; type: functional, cell-based
Summary of the method: (§1)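 Cells seeded at 10,000 cells/100 μl in medium with 10% serum and left 24 h in a humid 5% CO2 chamber to adhere. Compounds were then added at a range of concentrations for 48 h. MTT (5 mg/mL stock in PBS, 10 μl per well) was added for 2 h.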

[2] = system: MRC5; test: Cytotoxicity against human MRC5 cells after 48 hrs by MTT assay; type: cell-based; conditions: MRC5, 48 h; summary of the method: as §1
[3] = system: MDA-MB-231; test: Cytotoxicity against human MDA-MB-231 cells after 48 hrs by MTT assay; type: functional, cell-based; conditions: MDA-MB-231, 48 h; summary of the method: as §1
[4] = system: A549; test: Cytotoxicity against human A549 cells after 48 hrs by MTT assay; type: functional, cell-based; conditions: A549, 48 h; summary of the method: as §1

| Compound | IC50 [1] [nM] | IC50 [2] [µM] | IC50 [3] [µM] | IC50 [4] [µM] |
| --- | --- | --- | --- | --- |
| Cc1[nH]c2ccc([N+](=O)[O-])cc2c1C1(c2c(C)[nH]c3ccc([N+](=O)[O-])cc23)C(=O)Nc2ccc(Cl)cc21 | 1230 | > 100 | 10.1 | 69.4 |
| O=C1Nc2ccc(Cl)cc2C1(c1c[nH]c2ccc(Br)cc12)c1c[nH]c2ccc(Br)cc12 | 1040 | > 100 | > 100 | > 100 |
| Cc1[nH]c2ccccc2c1C1(c2c(C)[nH]c3ccccc23)C(=O)Nc2ccccc21 | 980 | > 100 | > 100 | 0.92 |
| c1ccc2[nH]ccc2c1 [INDOLE] | 1780 | 15.6 | > 100 | > 100 |
| COc1cccc2c1C(=O)c1c(O)c3c(c(O)c1C2=O)C[C@@](O)(C(=O)CO)C[C@@H]3O[C@H]1C[C@H](N)[C@H](O)[C@H](C)O1 [DOXORUBICIN] | 970 | 14.8 | 8.14 | 15.1 |
| O=C1Nc2ccccc2C1(c1c[nH]c2ccc(Cl)cc12)c1c[nH]c2ccc(Cl)cc12 | 1310 | > 100 | 10 | > 100 |
| N#Cc1ccc2[nH]cc(C3(c4c[nH]c5ccc(C#N)cc45)C(=O)Nc4ccccc43)c2c1 | 940 | > 100 | 99.1 | 0.97 |
| O=C1Nc2ccc(Cl)cc2C1(c1c(-c2ccccc2)[nH]c2ccccc12)c1c(-c2ccccc2)[nH]c2ccccc12 | > 100000 | > 100 | > 100 | > 100 |
| Cn1cc(C2(c3cn(C)c4ccccc34)C(=O)Nc3ccccc32)c2ccccc21 | 1320 | > 100 | > 100 | > 100 |
| COC(=O)c1ccc2[nH]cc(C3(c4c[nH]c5ccc(C(=O)OC)cc45)C(=O)Nc4ccc(Cl)cc43)c2c1 | 9900 | > 100 | 10 | 71.5 |
| Cc1[nH]c2ccc([N+](=O)[O-])cc2c1C1(c2c(C)[nH]c3ccc([N+](=O)[O-])cc23)C(=O)Nc2ccccc21 | 940 | > 100 | 99.4 | 0.89 |
| COC(=O)c1ccc2[nH]cc(C3(c4c[nH]c5ccc(C(=O)OC)cc45)C(=O)Nc4ccccc43)c2c1 | 980 | > 100 | > 100 | 0.75 |
| O=C1Nc2ccccc2C1(c1c[nH]c2ccc(Br)cc12)c1c[nH]c2ccc(Br)cc12 | 930 | > 100 | 9.95 | 0.96 |
| O=C1Nc2ccccc2C1(c1c[nH]c2ccc([N+](=O)[O-])cc12)c1c[nH]c2ccc([N+](=O)[O-])cc12 | 990 | > 100 | 9.98 | 7.9 |
| O=C1Nc2ccccc2C1=O [ISATIN] | 9840 | > 100 | > 100 | 13.5 |
| O=C1Nc2ccccc2C1(c1c(-c2ccccc2)[nH]c2ccccc12)c1c(-c2ccccc2)[nH]c2ccccc12 | 9600 | > 100 | > 100 | 8.91 |
| O=C1Nc2ccccc2C1(c1c[nH]c2ccccc12)c1c[nH]c2ccccc12 | 900 | > 100 | > 100 | 1.23 |
